Compound activity: PubChem BioAssay, several laboratories
GPR7 antag: human neuropeptides B/W receptor 1 antagonism; AID 1861; hit rate 1.1% among 290,000; inhibition, % at 4.4 µM; P48145; GPR7-expressing cells, fluorescence antagonist assay; in the data active = inhibition above about 16%, passing the limit was not always enough;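 also: cells stimulated with the agonist NPW; 0% = agonist with vehicle and 100% = vehicle without agonist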
HCV NS3 hel inh: blocks Hepatitis C virus NS3 helicase unwinding | NS3 helicase DNA unwinding, Cy5 molecular beacon fluorescence | inhibition, % at 10.9 µM | hit rate 0.56% among 290,000;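 active = inhibition above the mean of all tested compounds plus 3 SD, set per campaign, cut at about 35% in these data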;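 also: 0% = DMSO wells and 100% = thioflavine S control wells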
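Measured by: Cy5 fluorescence, 0 and 60 min reads / Assay system: NS3 helicase fragment of HCV / Control set: low DMSO, high thioflavine S at 110 µM / Times: 1 h reaction at 25 °C, ATP-initiated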
EBNA-1 inhibitor: blocks EBNA-1 binding to DNA. hit rate 0.34% among 300,000. EBNA-1 DNA binding, fluorescence polarization. AID 1950. inhibition, % at 14.8 µM; in the data active = inhibition above about 28%
HCV core dimer: blocks dimerization of HCV core protein | TR-FRET GST/Flag-core106 dimerization, 1536-well | inhibition, % at 5 µM | hit rate 0.33% among 300,000 | AID 1899;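 active = inhibition above the mean of all tested compounds plus 3 SD, set per screening campaign, cut at about 45% in these data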
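test system = GST/Flag-tagged HCV core106 proteins | probe or stimulus = Eu donor and XL665 acceptor anti-tag antibodies | times = compound-protein-antibody incubation 4 h at 22.5 °C | signal = TR-FRET, excitation 340 nm, emission 617 and 671 nm | measure = percent inhibition of core106 dimerization signal | controls = wells lacking GST-core106 and wells with excess unlabelled core106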
ZTA DNA inh: blocks Epstein-Barr virus ZTA, an EBNA-1 counter-screen; P03206; AID 2234; hit rate 0.15% among 320,000; ZTA-DNA binding, fluorescence polarization; inhibition, % at 11 µM; in the data active = inhibition above about 33%
Target sequence (P03206 whole entry, looked up): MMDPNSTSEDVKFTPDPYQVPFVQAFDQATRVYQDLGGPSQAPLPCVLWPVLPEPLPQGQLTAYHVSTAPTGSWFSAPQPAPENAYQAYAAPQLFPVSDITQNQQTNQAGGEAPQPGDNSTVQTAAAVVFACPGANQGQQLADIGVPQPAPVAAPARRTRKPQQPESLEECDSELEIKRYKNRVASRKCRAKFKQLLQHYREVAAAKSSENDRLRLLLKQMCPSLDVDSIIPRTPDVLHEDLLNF
EBV gp42 inh: blocks Epstein-Barr virus glycoprotein 42 binding; inhibition, % (tested at 21.74 µM); Fluorescence polarization binding assay, mP read-out; Q1HVG2; AID 1085; hit rate 0.42% among 220,000; in the data active = inhibition above about 50%
* hit, by the source's call; . = no result shown. Rows were chosen to be rich in hits. Some 2.3% of all compounds tested hit in one or more screens of this group.

SMILES	GPR7 antag	HCV NS3 hel inh	EBNA-1 inhibitor	HCV core dimer	ZTA DNA inh	EBV gp42 inh
COc1cccc(CNC(=O)CCCc2c[nH]c3ccccc23)c1	3	2	4	1	-1	.
C/C(=N\Nc1nc(-c2ccc(C)cc2C)cs1)c1cc2ccccc2oc1=O	-2	7	2	51*	5	-34
O=[N+]([O-])c1ccc(/C=C/c2nc3ccc([N+](=O)[O-])cc3[nH]2)cc1	-2	-2	-6	-3	18	113*
Cc1ccc(S(=O)(=O)/C(C#N)=C/c2c(N3CC(C)OC(C)C3)nc3c(C)cccn3c2=O)cc1 (centres undefined)	0	-4	7	13	2	-15
Cn1c(SCC(=O)Nc2ccc3nc(SCC(=O)N4CCCC4)sc3c2)nnc1-c1ccc(N)cc1	6	1	.	.	.	88*
COc1ccc(CCc2nnc(CCC(=O)NCCc3ncccc3C)o2)cc1	-3	-3	11	0	13	-3
Cc1ccc(C)c(N(CC(=O)NC2CCCC2)C(=O)c2csnn2)c1	-4	10	-3	-7	8	.
COc1cc(C(=O)OCc2cc(=O)oc3c(C)c(C)ccc23)ccc1OC(F)F	-12	1	-18	-3	-5	.
Cc1oc2ccc(NS(=O)(=O)c3ccc(C(C)(C)C)cc3)cc2c1C(=O)Nc1ccccc1	-11	2	-4	54*	6	-3
O=C(N/N=C/c1ccccn1)c1sc2ccccc2c1Cl	19*	4	1	2	-2	-15
Cc1cc(C)n(-c2ccc(NC(=O)C3CCN(Cc4ccccn4)CC3)cc2)n1	11	-1	-4	-1	20	.
O=C(COC(=O)C1=Cc2ccccc2OC1)NC1CCCC1	-14	0	-14	-1	-9	-2
Cc1cc(/C=N/NC(=O)Cn2c3ccccc3c(=O)c3ccccc32)c(C)n1-c1ccccc1	12	20	5	62*	14	-29
CCCN1C(=O)/C(=C/c2c(NCCCOCC)nc3c(C)cccn3c2=O)SC1=S	-2	1	.	.	.	-27
COc1ccc(/C=N/NC(=O)c2ccc(Br)cc2)cc1Cn1cc(Cl)cn1	-7	-6	32*	12	7	21
CC(=O)Nc1ccc(/C=C(\C#N)C(=O)NC2CCCCC2C)cc1 (centres undefined)	20*	-6	-5	1	19	-8
COc1cc(OC)c(NC(=O)CN(C)S(=O)(=O)c2ccc(-c3ccc(=O)[nH]n3)s2)cc1Cl	-5	-5	-14	53*	14	.
Cc1cccc2cc3c(N)c(C#N)sc3nc12	6	12	2	-33	3	7
Fc1ccccc1/C=N/Nc1ncnc2nc[nH]c12	2	16	4	2	5	59*
CCOC(=O)CNC(=S)n1ncnc1N	16*	11	3	-13	12	-16
CC1CCN(C(=O)COC(=O)c2cccc(S(=O)(=O)N(C)c3ccccc3)c2)CC1	.	.	.	.	-6	.
COC(=O)c1ccc(C)c(NC(=O)CCSc2ccc(Cl)cc2)c1	-1	-2	-4	3	-3	99*
CS(=O)(=O)c1ccc2nc(NC(=O)CCN3C(=O)c4ccccc4C3=O)sc2c1	-9	-11	2	-1	-4	-5
COc1ccc(C2c3[nH]c4ccccc4c3CCN2Cc2cccn2-c2ncccn2)cc1C (centres undefined)	30*	-30	-6	7	-3	8
Cc1cc(NC(=O)CSc2nc3c(C)c(C)ccc3cc2C)no1	3	-5	-4	-3	-9	.
O=C(NCCCN1CCOCC1)c1ccc(Br)s1	-6	0	-4	2	4	-2
Cc1sc2ncn(CC(=O)NCc3ccco3)c(=O)c2c1-c1ccc(F)cc1	11	24	8	29	16	-18
Cc1cc(CC(=O)O)n(C)c1C(=O)c1ccc(Cl)cc1	.	.	.	.	0	.
CN(C(=O)CSc1nnnn1-c1ccccc1)C1CCS(=O)(=O)C1 (centres undefined)	19*	-13	-1	-6	2	-15
